Measurements: ChEMBL document CHEMBL4152260, “Design, synthesis and biological evaluation of novel quinazoline-2,4-diones conjugated with different amino acids as potential chitin synthase inhibitors” (Eur J Med Chem, 2018)
Converted amounts (≈) assume the structure as drawn.

Columns and labels:
[1] = test system: Aspergillus flavus; experiment: Antifungal activity against Aspergillus flavus ATCC 16870 measured after 24 hrs; format: functional; details: ATCC 16870, 24 h
[2] = test system: Saccharomyces cerevisiae; experiment: Inhibition of yeast chitin synthase at 300 ug/ml using UDP-GlcNAc as substrate measured after 1 hr relative to control
Outline: (§1)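 Membrane CHS from S. cerevisiae CGMCC2.145 (YPAD, 30 °C, 48 h; sonication; 55000 g pellet in Tris/33% glycerol). Wells coated with WGA and blocked with BSA. Reaction in pH 6.8 Tris-maleate with 40 mM GlcNAc, 2 mM UDP-GlcNAc, 37 °C, 1 h. Product detected with WGA-HRP and TMB/H2O2, A450. Test solutions 300–18.75 μg/mL. Inhibition = (B0−Bn)/(B0−OD0); IC50 from log c plot.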

[3] = test system: Candida albicans; experiment: Antifungal activity against Candida albicans ATCC 76615 measured after 24 hrs; format: functional; details: ATCC 76615, 24 h
[4] = test system: Aspergillus fumigatus; experiment: Antifungal activity against Aspergillus fumigatus GIMCC 3.19 measured after 24 hrs; format: functional; details: GIMCC 3.19, 24 h
[5] = test system: Cryptococcus neoformans; experiment: Antifungal activity against Cryptococcus neoformans ATCC 32719 measured after 24 hrs; format: functional; details: ATCC 32719, 24 h
[6] = test system: Aspergillus flavus; experiment: Antifungal activity against Aspergillus flavus ATCC 16870 measured after 48 hrs by two-dimensional broth microdilution checkboard method; format: functional; details: ATCC 16870, 48 h
Outline: (§2)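 MICs of each agent alone re-determined in the checkerboard run. Two-dimensional broth microdilution per CLSI M27-A3, 35 °C for 48 h, each test performed twice (duplicate).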

[7] = test system: Aspergillus flavus; experiment: Synergistic antifungal activity against Aspergillus flavus ATCC 16870 measured after 48 hrs in presence of fluconazole by two-dimensional broth microdilution checkboard method; format: functional; details: ATCC 16870, 48 h
Outline: (§3)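 Two-dimensional broth microdilution checkerboard combining test agent with fluconazole per CLSI M27-A3, 35 °C for 48 h, duplicate runs. Combination MICs read. FIC index = MIC_A(comb)/MIC_A(alone) + MIC_B(comb)/MIC_B(alone). Interaction classed synergistic ≤0.5, indifferent >0.5–4, antagonistic >4.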

[8] = test system: Cryptococcus neoformans; experiment: Synergistic antifungal activity against Cryptococcus neoformans ATCC 32719 measured after 48 hrs in presence of fluconazole by two-dimensional broth microdilution checkboard method; format: functional; details: ATCC 32719, 48 h; outline: as §3
[9] = test system: Aspergillus flavus; experiment: Synergistic antifungal activity against Aspergillus flavus ATCC 16870 assessed as FIC index measured after 48 hrs in presence of fluconazole by two-dimensional broth microdilution checkboard method; format: functional; outline: as §3
[10] = Inhibition of yeast chitin synthase using UDP-GlcNAc as substrate measured after 1 hr; parameters: species or system Saccharomyces cerevisiae; outline: as §1
[11] = test system: Aspergillus fumigatus; experiment: Antifungal activity against Aspergillus fumigatus GIMCC 3.19 measured after 48 hrs by two-dimensional broth microdilution checkboard method; format: functional; details: GIMCC 3.19, 48 h; outline: as §2
[12] = test system: Candida albicans; experiment: Antifungal activity against Candida albicans ATCC 76615 measured after 48 hrs by two-dimensional broth microdilution checkboard method; format: functional; details: ATCC 76615, 48 h; outline: as §2
[13] = test system: Cryptococcus neoformans; experiment: Antifungal activity against Cryptococcus neoformans ATCC 32719 measured after 48 hrs by two-dimensional broth microdilution checkboard method; format: functional; details: ATCC 32719, 48 h; outline: as §2
[14] = test system: Candida albicans; experiment: Synergistic antifungal activity against Candida albicans ATCC 76615 assessed as FIC index measured after 48 hrs in presence of fluconazole by two-dimensional broth microdilution checkboard method; format: functional; outline: as §3
[15] = test system: Aspergillus fumigatus; experiment: Synergistic antifungal activity against Aspergillus fumigatus GIMCC 3.19 measured after 48 hrs in presence of fluconazole by two-dimensional broth microdilution checkboard method; format: functional; details: GIMCC 3.19, 48 h; outline: as §3
[16] = test system: Candida albicans; experiment: Synergistic antifungal activity against Candida albicans ATCC 76615 measured after 48 hrs in presence of fluconazole by two-dimensional broth microdilution checkboard method; format: functional; details: ATCC 76615, 48 h; outline: as §3
[17] = test system: Cryptococcus neoformans; experiment: Synergistic antifungal activity against Cryptococcus neoformans ATCC 32719 assessed as fluconazole MIC mesured after 48 hrs by two-dimensional broth microdilution checkboard method; format: functional; details: ATCC 32719, 48 h; outline: as §3
[18] = test system: Aspergillus flavus; experiment: Synergistic antifungal activity against Aspergillus flavus ATCC 16870 assessed as fluconazole MIC mesured after 48 hrs by two-dimensional broth microdilution checkboard method; format: functional; details: ATCC 16870, 48 h; outline: as §3
[19] = test system: Candida albicans; experiment: Synergistic antifungal activity against Candida albicans ATCC 76615 assessed as fluconazole MIC mesured after 48 hrs by two-dimensional broth microdilution checkboard method; format: functional; details: ATCC 76615, 48 h; outline: as §3
[20] = test system: Aspergillus fumigatus; experiment: Synergistic antifungal activity against Aspergillus fumigatus GIMCC 3.19 assessed as FIC index measured after 48 hrs in presence of fluconazole by two-dimensional broth microdilution checkboard method; format: functional; outline: as §3
[21] = test system: Cryptococcus neoformans; experiment: Synergistic antifungal activity against Cryptococcus neoformans ATCC 32719 assessed as FIC index measured after 48 hrs in presence of fluconazole by two-dimensional broth microdilution checkboard method; format: functional; outline: as §3
[22] = test system: Aspergillus fumigatus; experiment: Synergistic antifungal activity against Aspergillus fumigatus GIMCC 3.19 assessed as fluconazole MIC mesured after 48 hrs by two-dimensional broth microdilution checkboard method; format: functional; details: GIMCC 3.19, 48 h; outline: as §3

Row | SMILES | MIC [1] | inhibition [2] | MIC [3] | MIC [4] | MIC [5] | also measured
1 | Cn1c(=O)n(CC(=O)NCCC(=O)O)c(=O)c2ccccc21 | 1670 µM (≈ 510 µg/mL) | 47.5% | 1670 µM (≈ 510 µg/mL) | 830 µM (≈ 253 µg/mL) | 830 µM (≈ 253 µg/mL) | –
2 | Cn1c(=O)n(CC(=O)NC(Cc2ccc(OC(=O)Cn3c(=O)c4ccccc4n(C)c3=O)cc2)C(=O)O)c(=O)c2ccccc21 (centres undefined) | 410 µM (≈ 252 µg/mL) | 65.3% | 830 µM (≈ 509 µg/mL) | 410 µM (≈ 252 µg/mL) | 410 µM (≈ 252 µg/mL) | MIC [6]: 417 µM (≈ 256 µg/mL); MIC [7]: 209 µM; MIC [8]: 26 µM; fractional inhibitory concentration index (FICI) [9]: 0.625; IC50 [10]: 166 µM; MIC [11]: 834 µM (≈ 512 µg/mL); MIC [12]: 417 µM (≈ 256 µg/mL); MIC [13]: 417 µM (≈ 256 µg/mL); fractional inhibitory concentration index (FICI) [14]: 1.125; MIC [15]: 209 µM; MIC [16]: 417 µM; MIC [17]: 52 µM; MIC [18]: 26 µM; MIC [19]: 13 µM; fractional inhibitory concentration index (FICI) [20]: 0.3125; fractional inhibitory concentration index (FICI) [21]: 0.5625; MIC [22]: 52 µM
3 | Cn1c(=O)n(CC(=O)N[C@@H](Cc2ccccc2)C(=O)O)c(=O)c2ccccc21 | > 1340 µM | 50.5% | > 1340 µM | > 1340 µM | > 1340 µM | –
4 | Cn1c(=O)n(CC(=O)NCC(=O)O)c(=O)c2ccccc21 | 870 µM (≈ 253 µg/mL) | 22.6% | > 1750 µM | > 1750 µM | 870 µM (≈ 253 µg/mL) | –
5 | C[C@@H](NC(=O)Cn1c(=O)c2ccccc2n(C)c1=O)C(=O)O | 830 µM (≈ 253 µg/mL) | 47.8% | 1670 µM (≈ 510 µg/mL) | 830 µM (≈ 253 µg/mL) | 830 µM (≈ 253 µg/mL) | –
6 | Cn1c(=O)n(CC(=O)NCCCC(=O)O)c(=O)c2ccccc21 | 1600 µM (≈ 511 µg/mL) | 68.2% | 1600 µM (≈ 511 µg/mL) | 800 µM (≈ 255 µg/mL) | 800 µM (≈ 255 µg/mL) | IC50 [10]: 300 µM
7 | CC(C)C[C@H](NC(=O)Cn1c(=O)c2ccccc2n(C)c1=O)C(=O)O | > 1470 µM | 52.8% | > 1470 µM | 730 µM (≈ 254 µg/mL) | > 1470 µM | –
8 | CCC(NC(=O)Cn1c(=O)c2ccccc2n(C)c1=O)C(=O)O (centres undefined) | 1600 µM (≈ 511 µg/mL) | 13.2% | > 1600 µM | 800 µM (≈ 255 µg/mL) | 800 µM (≈ 255 µg/mL) | –
9 | Cn1c(=O)n(CC(=O)N[C@@H](CO)C(=O)O)c(=O)c2ccccc21 | 1590 µM (≈ 511 µg/mL) | 56.2% | > 1590 µM | 790 µM (≈ 254 µg/mL) | > 1590 µM | –
10 | CSCC[C@H](NC(=O)Cn1c(=O)c2ccccc2n(C)c1=O)C(=O)O | > 1400 µM | 43.1% | > 1400 µM | 1400 µM (≈ 512 µg/mL) | 700 µM (≈ 256 µg/mL) | –
11 | OC(Cn1cncn1)(Cn1cncn1)c1ccc(F)cc1F [FLUCONAZOLE] | 100 µM (≈ 30.6 µg/mL) | – | 200 µM (≈ 61.3 µg/mL) | 50 µM (≈ 15.3 µg/mL) | 100 µM (≈ 30.6 µg/mL) | MIC [6]: 104 µM (≈ 31.9 µg/mL); MIC [11]: 209 µM (≈ 64 µg/mL); MIC [12]: 104 µM (≈ 31.9 µg/mL); MIC [13]: 104 µM (≈ 31.9 µg/mL)
12 | CC(C)[C@H](NC(=O)Cn1c(=O)c2ccccc2n(C)c1=O)C(=O)O | > 1530 µM | 18.5% | > 1530 µM | 760 µM (≈ 253 µg/mL) | 760 µM (≈ 253 µg/mL) | –
13 | Cn1c(=O)n(CC(=O)N2CCC[C@H]2C(=O)O)c(=O)c2ccccc21 | 1540 µM (≈ 510 µg/mL) | 75.5% | > 1540 µM | 770 µM (≈ 255 µg/mL) | 770 µM (≈ 255 µg/mL) | MIC [6]: 773 µM (≈ 256 µg/mL); MIC [7]: 193 µM; MIC [8]: 386 µM; fractional inhibitory concentration index (FICI) [9]: 0.3125; IC50 [10]: 180 µM; MIC [11]: 1540 µM (≈ 512 µg/mL); MIC [12]: 773 µM (≈ 256 µg/mL); MIC [13]: 773 µM (≈ 256 µg/mL); fractional inhibitory concentration index (FICI) [14]: 0.625; MIC [15]: 1540 µM; MIC [16]: 386 µM; MIC [17]: 104 µM; MIC [18]: 7 µM; MIC [19]: 13 µM; fractional inhibitory concentration index (FICI) [20]: 1.0625; fractional inhibitory concentration index (FICI) [21]: 1.5; MIC [22]: 13 µM
14 | Cn1c(=O)n(CC(=O)N[C@@H](Cc2c[nH]c3ccccc23)C(=O)O)c(=O)c2ccccc21 | 600 µM (≈ 252 µg/mL) | 43.8% | > 1210 µM | > 1210 µM | 600 µM (≈ 252 µg/mL) | –
15 | Cn1c(=O)n(CC(=O)N[C@@H](Cc2cnc[nH]2)C(=O)O)c(=O)c2ccccc21 | > 1370 µM | 61.5% | > 1370 µM | 1370 µM (≈ 509 µg/mL) | 680 µM (≈ 253 µg/mL) | IC50 [10]: 300 µM
